PKD1 inh = PKD1 (human) kinase inhibition. PKD1 kinase fluorescence polarization assay. inhibition, % (no concentration beside the values). 0.056% of 200,000 active. Q15139; in the data active = inhibition above about 50%
TNAP act hi DEA = increases human TNAP activity under high phosphate acceptor concentration | P05186 | purified TNAP, CDP-star luminescence, 1 M DEA, 30 min; hits give high values; 0 = EDTA background, 1 = DMSO-only activity | activation factor at 20 µM | 200,000 tested, under 10 active | AID 1136;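 active = activation factor at least 2 at 20 µM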
Target sequence (P05186 whole entry, looked up): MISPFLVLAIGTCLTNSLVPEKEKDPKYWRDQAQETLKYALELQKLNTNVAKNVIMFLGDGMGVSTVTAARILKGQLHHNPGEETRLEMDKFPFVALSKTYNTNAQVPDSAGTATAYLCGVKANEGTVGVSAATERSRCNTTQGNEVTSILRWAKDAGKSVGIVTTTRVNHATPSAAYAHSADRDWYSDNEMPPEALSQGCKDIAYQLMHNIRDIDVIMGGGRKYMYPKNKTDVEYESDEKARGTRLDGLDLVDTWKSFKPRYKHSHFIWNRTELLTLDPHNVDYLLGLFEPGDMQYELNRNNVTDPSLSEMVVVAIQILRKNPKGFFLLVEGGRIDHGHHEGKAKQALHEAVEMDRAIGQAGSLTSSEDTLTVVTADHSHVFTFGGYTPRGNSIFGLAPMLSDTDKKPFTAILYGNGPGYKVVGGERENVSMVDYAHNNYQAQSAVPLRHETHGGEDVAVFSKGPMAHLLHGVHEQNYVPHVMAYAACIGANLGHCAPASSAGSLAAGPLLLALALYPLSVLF
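Control set: EDTA negative control, DMSO positive control / Assay system: human TNAP / Quantity: TNAP 1/800 final / Evaluation: TNAP activation factor scaled between EDTA and DMSO control wells / Measured by: luminescent substrate turnover signal / Compound dosing: one dose, 20 µM / Times: 30 min enzyme reaction at room temperature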
TNAP inh hiacc = inhibitors of human TNAP at high phosphate acceptor concentration. inhibition, % at 20 µM. purified TNAP, CDP-star luminescence, 1 M DEA. 0.03% of 200,000 active. P05186. AID 1135;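 active = over 50% inhibition of tissue-nonspecific alkaline phosphatase at 20 µM in the single-dose screen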
Arbovirus inh = arbovirus infection inhibition; arbovirus infection cell-based antiviral screen; inhibition, % at 10 µM; 0.37% of 200,000 active; AID 1251; in the data active = inhibition above about 30%
TNAP inh noacc = inhibitors of human TNAP without phosphate acceptor. purified TNAP, CDP-star luminescence, 30 min. 0.26% of 200,000 active. inhibition, % at 20 µM. P05186;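 active = tissue-nonspecific alkaline phosphatase inhibition above about 50% at 20 µM in the single-dose screen, limit read from the data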
Numbers stand for hits. Compounds with a hit are over-represented: about 0.73% of the library has one in this group of screens.

How did O=C(c1ccco1)N1CCN(S(=O)(=O)N2CCOCC2)CC1 do in these assays?
PKD1 inh: inactive; TNAP act hi DEA: inactive; TNAP inh hiacc: inactive; Arbovirus inh: inactive; TNAP inh noacc: inactive

Results for Cc1ccc(C2CC(=O)c3cnn(-c4nc(C)cc(C)n4)c3C2)cc1 (stereo unspecified) ?
PKD1 inh: inactive; TNAP act hi DEA: inactive; TNAP inh hiacc: inactive; Arbovirus inh: 35.6; TNAP inh noacc: inactive

What do the screens show for `Cc1c(NC(=O)CN2C(=O)NC3(CCC(C)CC3)C2=O)c(=O)n(-c2ccccc2)n1C` (stereo unspecified)?
PKD1 inh: inactive; TNAP act hi DEA: inactive; TNAP inh hiacc: inactive; Arbovirus inh: inactive; TNAP inh noacc: inactive

What do the screens show for `Cc1nn(C(=O)c2ccccc2)c2c1C(=O)CC(C)(C)C2`?
PKD1 inh: inactive; TNAP act hi DEA: inactive; TNAP inh hiacc: inactive; Arbovirus inh: inactive; TNAP inh noacc: 55.6

Results for O=C(N/N=C/c1ccc([N+](=O)[O-])s1)c1ccccc1 ?
PKD1 inh: inactive; TNAP act hi DEA: inactive; TNAP inh hiacc: inactive; Arbovirus inh: inactive; TNAP inh noacc: inactive

Results for OCC1(CCOc2ccccc2)CCN(Cc2nc3ccc(F)cc3[nH]2)CC1 ?
PKD1 inh: inactive; TNAP act hi DEA: inactive; TNAP inh hiacc: inactive; Arbovirus inh: 55.4; TNAP inh noacc: inactive

How did Cn1c(-c2c(N)n(CCCc3ccccc3)c3nc4ccccc4nc23)nc2ccccc21 do in these assays?
PKD1 inh: inactive; TNAP act hi DEA: inactive; TNAP inh hiacc: inactive; Arbovirus inh: inactive; TNAP inh noacc: inactive

How did Cc1ccccc1OCCSCc1nc2ccccc2[nH]1 do in these assays?
PKD1 inh: inactive; TNAP act hi DEA: inactive; TNAP inh hiacc: inactive; Arbovirus inh: 66.2; TNAP inh noacc: inactive

What do the screens show for `COCCCn1c(N)c(-c2nc3ccccc3n2C)c2nc3ccccc3nc21`?
PKD1 inh: inactive; TNAP act hi DEA: inactive; TNAP inh hiacc: inactive; Arbovirus inh: 44.1; TNAP inh noacc: inactive

Results for O=c1cc(/N=C/c2coc3c(ccc4ccccc43)c2=O)[nH]c(=S)[nH]1 ?
PKD1 inh: inactive; TNAP act hi DEA: inactive; TNAP inh hiacc: inactive; Arbovirus inh: inactive; TNAP inh noacc: 53.3

Results for Cc1ccc(Cl)cc1NC(=O)c1cccc(OC(F)F)c1 ?
PKD1 inh: inactive; TNAP act hi DEA: inactive; TNAP inh hiacc: inactive; Arbovirus inh: inactive; TNAP inh noacc: inactive

How did Cc1nn(-c2ccccc2)c2nc(C(F)(F)F)[nH]c(=O)c12 do in these assays?
PKD1 inh: inactive; TNAP act hi DEA: inactive; TNAP inh hiacc: inactive; Arbovirus inh: 37.2; TNAP inh noacc: inactive

Results for O=c1/c(=C/c2ccco2)sc2nc(-c3ccccc3Br)nn12 ?
PKD1 inh: inactive; TNAP act hi DEA: inactive; TNAP inh hiacc: inactive; Arbovirus inh: inactive; TNAP inh noacc: 58.2

Results for COc1ccccc1-c1nc2s/c(=C\c3cccs3)c(=O)n2n1 ?
PKD1 inh: inactive; TNAP act hi DEA: inactive; TNAP inh hiacc: inactive; Arbovirus inh: inactive; TNAP inh noacc: inactive

Results for Cc1ccccc1OCc1nnc2c3cnn(C)c3ncn12 ?
PKD1 inh: inactive; TNAP act hi DEA: inactive; TNAP inh hiacc: inactive; Arbovirus inh: inactive; TNAP inh noacc: 55.4

Results for CCCc1nn(-c2cc(Cl)ccc2OC)c2c1C(=O)CC(C)(C)C2 ?
PKD1 inh: inactive; TNAP act hi DEA: inactive; TNAP inh hiacc: inactive; Arbovirus inh: inactive; TNAP inh noacc: inactive

Results for COc1ccc(OC)c(S(=O)(=O)Nc2cccnc2)c1 ?
PKD1 inh: inactive; TNAP act hi DEA: inactive; TNAP inh hiacc: 74.8; Arbovirus inh: inactive; TNAP inh noacc: 86.4

Results for CCCCN1C(=O)C2Cc3c([nH]c4ccccc34)CN2C1=S (stereo unspecified) ?
PKD1 inh: inactive; TNAP act hi DEA: inactive; TNAP inh hiacc: inactive; Arbovirus inh: inactive; TNAP inh noacc: inactive

Results for COc1ccc(N2C(=O)[C@@H]3[C@H](C2=O)[C@H]2c4ccccc4C=CN2[C@@H]3C(C)=O)cc1 ?
PKD1 inh: inactive; TNAP act hi DEA: inactive; TNAP inh hiacc: inactive; Arbovirus inh: inactive; TNAP inh noacc: inactive

How did O=C(CN1CCN(c2ncccn2)CC1)N1CCCc2c1c(=O)oc1ccc(O)cc21 do in these assays?
PKD1 inh: inactive; TNAP act hi DEA: inactive; TNAP inh hiacc: inactive; Arbovirus inh: inactive; TNAP inh noacc: inactive

How did Cc1cccc(C)c1Nc1nc2ccccc2o1 do in these assays?
PKD1 inh: inactive; TNAP act hi DEA: inactive; TNAP inh hiacc: inactive; Arbovirus inh: 46.3; TNAP inh noacc: inactive

What do the screens show for `Cc1ccc(-c2nnc(Nc3ccc4c(c3)OCO4)c3ccccc23)cc1S(N)(=O)=O`?
PKD1 inh: inactive; TNAP act hi DEA: inactive; TNAP inh hiacc: inactive; Arbovirus inh: inactive; TNAP inh noacc: 79.3

What do the screens show for `S=c1[nH]nc(-c2ccco2)n1/N=C/c1ccccn1`?
PKD1 inh: inactive; TNAP act hi DEA: inactive; TNAP inh hiacc: inactive; Arbovirus inh: inactive; TNAP inh noacc: inactive

What do the screens show for `NC(=S)N/N=C/c1coc2c(ccc3ccccc32)c1=O`?
PKD1 inh: inactive; TNAP act hi DEA: inactive; TNAP inh hiacc: inactive; Arbovirus inh: inactive; TNAP inh noacc: inactive

Results for CCCc1nn(C(=O)c2ccccc2)c2c1C(=O)CC(C)(C)C2 ?
PKD1 inh: inactive; TNAP act hi DEA: inactive; TNAP inh hiacc: inactive; Arbovirus inh: inactive; TNAP inh noacc: 51.5

What do the screens show for `CC(C)Cc1nnc(NC(=O)CCc2c[nH]c3ccccc23)s1`?
PKD1 inh: inactive; TNAP act hi DEA: inactive; TNAP inh hiacc: inactive; Arbovirus inh: inactive; TNAP inh noacc: inactive

Results for CC1(C)Nc2ccccc2N(Cc2ccc([N+](=O)[O-])cc2)C1=O ?
PKD1 inh: inactive; TNAP act hi DEA: inactive; TNAP inh hiacc: inactive; Arbovirus inh: inactive; TNAP inh noacc: inactive

How did CS(=O)(=O)N1N=C(c2cccs2)CC1c1ccccc1F (stereo unspecified) do in these assays?
PKD1 inh: inactive; TNAP act hi DEA: inactive; TNAP inh hiacc: inactive; Arbovirus inh: inactive; TNAP inh noacc: inactive

How did Cc1ccc2nc(-c3ccc(Br)o3)oc(=O)c2c1 do in these assays?
PKD1 inh: inactive; TNAP act hi DEA: inactive; TNAP inh hiacc: inactive; Arbovirus inh: 37.3; TNAP inh noacc: inactive

How did CC1(C)Oc2ccc3ccc(=O)oc3c2-c2cn[nH]c21 do in these assays?
PKD1 inh: 89.9; TNAP act hi DEA: inactive; TNAP inh hiacc: inactive; Arbovirus inh: inactive; TNAP inh noacc: inactive

Results for CCOC(=O)Cc1nnc(NC(=O)c2ccccc2OCC)s1 ?
PKD1 inh: inactive; TNAP act hi DEA: inactive; TNAP inh hiacc: inactive; Arbovirus inh: 78.3; TNAP inh noacc: inactive

What do the screens show for `S=c1[nH]nc(-c2ccco2)n1/N=C/c1ccc(Cl)c(Cl)c1`?
PKD1 inh: inactive; TNAP act hi DEA: inactive; TNAP inh hiacc: inactive; Arbovirus inh: inactive; TNAP inh noacc: 58.0

What do the screens show for `O=C(c1ccccn1)N1CCN(S(=O)(=O)c2ccccc2)CC1`?
PKD1 inh: inactive; TNAP act hi DEA: inactive; TNAP inh hiacc: inactive; Arbovirus inh: inactive; TNAP inh noacc: inactive

Results for COc1cc(/C=C2/C(=O)ON=C2c2ccccc2)ccc1O ?
PKD1 inh: inactive; TNAP act hi DEA: inactive; TNAP inh hiacc: inactive; Arbovirus inh: inactive; TNAP inh noacc: 51.6

How did CC1(C)Oc2ccc3ccc(=O)oc3c2-c2cnoc21 do in these assays?
PKD1 inh: inactive; TNAP act hi DEA: inactive; TNAP inh hiacc: inactive; Arbovirus inh: inactive; TNAP inh noacc: inactive
